Hsp70 act: Hsp70 transcriptional activators, primary screen, cell-based, HeLa, Hsp70 promoter luciferase, luminescence, 10 µM; HeLa Hsp70 promoter luciferase reporter; scaled: vehicle 0, proteasome-inhibitor control 100%; AID 1203, 2008; 0.04% of 200,000 active; activation, % at 10 µM;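 active = activation above the mean across all tested compounds plus 3 SD, cutoff set per campaign, cut at about 5.5% in these data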;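 note: 100% = MG132 at 30 µM as the positive control and 0% = DMSO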
PGE2 EP2 inh: human EP2 receptor antagonists, primary screen, TR-FRET cAMP, C6 glioma cells | Prostaglandin E2 receptor EP2 subtype (Homo sapiens), P43116 | inhibition, % at 25 µM | C6 glioma cells expressing human EP2; cells stimulated with saturating PGE2 | 0.52% of 260,000 active;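 active = percent inhibition above 40 after rounding to a whole number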;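 note: rat C6 glioma host cells with rolipram phosphodiesterase inhibitor present; the protocol text gives 20 µM as final concentration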
Target sequence (P43116 whole entry, looked up): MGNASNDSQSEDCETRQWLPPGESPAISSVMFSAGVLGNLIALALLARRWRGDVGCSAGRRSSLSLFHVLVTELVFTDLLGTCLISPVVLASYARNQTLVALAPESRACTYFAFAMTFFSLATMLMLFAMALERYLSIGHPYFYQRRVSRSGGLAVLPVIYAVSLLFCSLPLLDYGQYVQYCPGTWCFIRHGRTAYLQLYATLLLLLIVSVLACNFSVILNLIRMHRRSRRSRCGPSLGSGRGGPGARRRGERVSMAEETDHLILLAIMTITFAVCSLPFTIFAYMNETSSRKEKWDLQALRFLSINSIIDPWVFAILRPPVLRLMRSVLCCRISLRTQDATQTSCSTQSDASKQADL
Dynein transport: inhibitors of GR-EGFP nuclear translocation, primary screen, dynein cargo transport inhibitor project, imaging, high-content, 3617.4 mouse cells. 0.47% of 220,000 active. test concentration mostly 20 µM; stimulated with dexamethasone, 1 µM; active compounds read low. z-score, hits read low;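 active = plate z-score of nuclear minus cytoplasmic receptor signal below a set negative limit, without overly bright fluorescence or cell loss, cut at about -3.5 in these data, passing the limit was not always enough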;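 note: z-score of nuclear minus cytoplasmic ring GR-EGFP intensity difference per well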
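Buffer or medium – tet-free medium with charcoal-stripped serum · Signal – automated 10x imaging of fixed Hoechst-stained cells · Also added – dexamethasone agonist, 1.0 µM final, for 30 min · Incubation – induction 48 h, compound 1 h, agonist 30 min · Read-out – GR-EGFP nuclear translocation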
EP2 mod: EP2 receptor modulators, cAMP readout, primary screen, cell-based, HTRF cAMP, PGE2 stimulation. Prostaglandin E2 receptor EP2 subtype (Homo sapiens), P43116. EP2-expressing cells, cAMP HTRF FRET, PGE2 co-stimulation. induction, % at 25 µM. 0.83% of 260,000 active;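 active = compounds whose cAMP rise, as percent of the full-agonist control response, exceeds 60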;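 note: rat C6 glioma line stably carrying human EP2 under a CMV promoter; the protocol text gives 20 µM as final concentration; 100% = response of wells given 1 µM PGE2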
EP2 confirm: cAMP induction in EP2, EP4, beta2-AR and parental cells, confirmation, counter-screen for EP2 modulator project, cell-based, five parallel assays, C6 glioma, HEK293. shares compounds with EP2 mod. cAMP HTRF induction; plus low (about EC15) PGE2 agonist. 47% of 1,300 active. calls only at 20 µM (by protocol);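 active = cAMP induction above 50% in the main assay while under 30% in all four parallel counter assays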;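 note: rat C6 glioma cells stably expressing human EP2 receptor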
Starred values were filed as active, the others as inactive; i = inactive; / = not tested or not shown; + = active, no number. An excerpt weighted towards active compounds, which were near 1.7% of everything screened.

SMILES | Hsp70 act | PGE2 EP2 inh | Dynein transport | EP2 mod | EP2 confirm
CCOC(=O)C1CCCN(Cc2ccccc2F)C1 (configuration not stated) | 0 | 2 | -0.55 | 17 | /
Cc1ccccc1C(=N)c1ccccc1Cc1cccc2ccccc12 | / | 37 | / | 72* | +
Cc1sc(NC(=O)c2cccs2)nc1-c1ccc(Br)cc1 | / | 3 | / | 4 | /
N#CC1=C(N)S[C@H](C(=O)C23CC4CC(CC(C4)C2)C3)[C@H]1c1ccncc1 | 0 | 11 | 2.3 | 66* | i
CCOC(=O)c1c(NC(=O)C2C3C=CC(C3)C2C(=O)O)sc2c1CC(C)CC2 (configuration not stated) | 0 | 13 | 0.051 | 13 | /
Cc1ccccc1C(=O)Nc1ccccc1N1CCCCC1 | 0 | 7 | 0.32 | 60 | +
CCN1C(=O)C=CC1=O | / | 13 | / | -7 | /
O=C1CCC(C(=O)OCC(=O)N2N=C3/C(=C/c4ccccc4)CCCC3C2c2ccccc2)N1 (configuration not stated) | 0 | 6 | 2.2 | 78* | +
C=CCn1c(CNC(=O)c2cccs2)nnc1SCC(=O)c1ccc(Br)cc1 | 0 | 5 | -0.19 | 52 | i
CC(=O)Nc1nc2ccc(OC(C)=O)cc2s1 | / | 3 | / | -37 | /
COc1ccc(-c2nn3c(-c4ccccc4)nnc3s2)cc1 | 0 | 4 | -1 | 81* | +
Cc1nn(C)cc1S(=O)(=O)N1CCn2cccc2C1C(C)C (configuration not stated) | / | 9 | / | 0 | /
Cc1nc2ccccc2n1/N=C/c1ccc([N+](=O)[O-])o1 | 0 | 34 | -1.4 | / | /
CC(=O)N(Cc1cccs1)Cc1cc2cc(C)cc(C)c2[nH]c1=O | / | 12 | / | -2 | /
Cc1nc(SCC(=O)NCc2ccco2)c2c3c(sc2n1)CCCC3 | 0 | 17 | -0.28 | 1 | /
COc1cccc(C2NC(=O)NC3=C2C(=O)N(CCN2CCCC2)C3)c1 (configuration not stated) | / | 0 | / | -38 | /
Cc1ccccc1NC(=S)N(Cc1ccco1)C(C)c1cccs1 (configuration not stated) | 0 | 5 | -0.98 | 51 | i
CCOC(=O)c1c(-c2ccc(C)cc2)csc1NC(=O)c1ccc(N2C(=O)CCC2=O)cc1 | 0 | 12 | -0.44 | 70* | i
Cc1nc2c3cc(F)ccc3n(Cc3ccccc3)c2s1 | 0 | 2 | 1.2 | 72* | +
CC1=CC(C)(C)N(C(=O)CSc2nnc(C)s2)c2ccc(C)cc21 | 0 | 8 | -0.76 | 33 | /
CC(C)[C@@H](Cn1nnc2ccccc21)NC(=O)CN1CCCC1=O | / | / | / | -50 | /
O=S(=O)(NCc1c(Cl)cccc1Oc1ccccc1)c1ccccc1 | / | 6 | 0.31 | 60 | /
CC12CCCC(O)(C1)C1CC(C)(C)C1CC2 (configuration not stated) | / | 10 | / | 51 | i
CCN1C(=O)/C(=C\c2ccncc2)SC1=Nc1ccc(C)c(C)c1 | 0 | 3 | -3 | 31 | /
CCC(=O)Oc1ccc2c(C)cc(=O)oc2c1C(=O)c1ccccc1 | 0 | 2 | -0.36 | 69* | i
SMILES | Hsp70 act | PGE2 EP2 inh | Dynein transport | EP2 mod | EP2 confirm
c1ccc(-c2noc(-c3ccccc3-c3ccccc3)n2)cc1 | 0 | 9 | 0.31 | 51 | +
Cc1[nH]c2c(C(=O)Nc3ccc(CCC(=O)N4CCCC4)cc3)cccc2c1C | / | 4 | / | -87 | /
CC(C)(C)C1CCC(OC(=O)c2ccncc2)CC1 (configuration not stated) | 0 | -2 | 0.52 | 84* | i
Cc1nn(C)c2ncc(C(N)=O)c(Oc3cccnc3)c12 | / | 18 | 0.43 | 18 | /
CCOC(=O)c1c(-c2ccc(C)cc2)csc1NC(=O)CCN1CCOCC1 | 0 | 5 | 0.64 | 90* | +
O=C(/C=C/c1cccnc1)c1cc(F)ccc1O | / | 14 | -3.4 | -38 | /
O=C(N=C1SCC(=O)N1c1ccccc1Cl)c1ccccc1 | 0 | 6 | -0.75 | 67* | i
CCOC(=O)c1c(NC(=O)c2ccccc2N(C)S(=O)(=O)c2ccccc2)sc2c1CCCC2 | 0 | 5 | -0.75 | 29 | /
CCOC(=O)c1c(NC(=O)CN2CCN(C(=O)c3ccco3)CC2)sc2c1CCCC2 | 0 | / | 2.1 | 60 | i
CCc1cc(=O)[nH]c(NC2CCN(C(=O)C3(c4ccccc4)CC3)CC2)n1 | / | 6 | / | 31 | /
Cc1ccc(O)c(C2=Nc3ccccc3N=C(c3cccs3)C2)c1 | 0 | -1 | -0.55 | 69* | i
COCCCN(C(=O)c1ccco1)c1nc(-c2cc(OC)ccc2OC)cs1 | 0 | 4 | -0.21 | 75* | +
O=C(O)CCCN1C(=O)/C(=C\c2ccco2)SC1=S | 0 | 8 | -0.41 | 74* | +
O=C(O)CCN1C(=O)/C(=C/c2cn(-c3ccccc3)nc2-c2cccs2)SC1=S | 0 | 4 | -0.86 | 71* | +
CCCCSc1cnn(-c2ccccc2)c(=O)c1SCCCC | 0 | 17 | -1.2 | 9 | /
Cc1nc2c(ccc3nc(NC(=O)Cc4ccccc4)sc32)s1 | 0 | 5 | 0.15 | -21 | /
Cc1cc([N+](=O)[O-])c(C)c(Br)c1C | / | 15 | / | 52 | i
Cc1cccc(/C=C/c2nc3ccccc3c(=O)n2Cc2ccccc2)c1 | 0 | 1 | 0.22 | 69* | +
O=C(CCn1c(=O)oc2ccccc21)NC1(c2ccc(F)cc2)CCCC1 | / | 7 | / | 3 | /
COc1ccc(Cl)cc1NC(=O)C1CCN(c2nc(C)cc(C)n2)CC1 | / | 4 | / | -19 | /
CCOc1cc2c(cc1CN(C)CC1CCN(C)C1)OCO2 (configuration not stated) | / | -1 | / | 2 | /
O=C(Cc1ccc(F)cc1)Nc1ccccc1Sc1ccccc1 | 0 | 2 | 1.8 | 83* | +
O=C1C2CCCCC2C(=O)N1Cc1ccccc1 (configuration not stated) | 0 | 5 | -0.21 | -4 | /
CC(C)(C)C1CCC(=NNc2ccc(S(N)(=O)=O)cc2[N+](=O)[O-])CC1 (configuration not stated) | 0 | 7 | 0.39 | 68* | +
CCOc1ccc(CN(Cc2ccncc2)C2CC(C)(C)NC(C)(C)C2)cc1OC | / | 7 | / | -28 | /
COc1cc(NC(=O)/C(=C/c2ccco2)NC(=O)c2ccccc2)cc(OC)c1OC | / | 10 | / | -18 | /
